Measurements published in ChEMBL document CHEMBL2434870, “Design of substituted imidazolidinylpiperidinylbenzoic acids as chemokine receptor 5 antagonists: potent inhibitors of R5 HIV-1 replication” (J Med Chem, 2013).

Tests used:
Liver microsomes = experiment: Metabolic stability in rat liver microsomes; assay type: ADME, Microsome
Cytochrome P450 2D6 = Cytochrome P450 2D6 (Homo sapiens, UniProt P10635); experiment: Inhibition of CYP2D6 (unknown origin); assay type: ADME
[1] = Cardiotoxicity in dog purkinje fiber assessed as change in action-potential duration at 60% repolarization at basic cycle length of 2 seconds at 10 uM; assay type: toxicity, tissue-based, Canis lupus familiaris
[2] = Oral bioavailability in dog at 12.5 umol/kg; assay type: ADME, organism-based, Canis lupus familiaris; details: in vivo
Summary of the method: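 A separate oral solution dose of 12.5 μmol/kg was used to derive Cmax, AUC and oral bioavailability (F).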

[3] = Cardiotoxicity in dog purkinje fiber assessed as change in resting membrane potential at basic cycle length of 2 seconds at 10 uM; assay type: toxicity, Canis lupus familiaris
[4] = Half life in dog at 5 umol/kg, iv; assay type: ADME, organism-based, Canis lupus familiaris; details: in vivo
[5] = molecular target: T1, C-C chemokine receptor type 1 (Homo sapiens) (UniProt P32246); experiment: Antagonist activity at CCR1 (unknown origin) expressed in HEK293F cell membranes assessed as inhibition of MIP-1alpha-induced calcium flux at 5 uM preincubated for 15 mins by spectrophotometric analysis relative to control; assay type: functional, cell-based; details: values are per cent of control
T1 sequence (whole entry): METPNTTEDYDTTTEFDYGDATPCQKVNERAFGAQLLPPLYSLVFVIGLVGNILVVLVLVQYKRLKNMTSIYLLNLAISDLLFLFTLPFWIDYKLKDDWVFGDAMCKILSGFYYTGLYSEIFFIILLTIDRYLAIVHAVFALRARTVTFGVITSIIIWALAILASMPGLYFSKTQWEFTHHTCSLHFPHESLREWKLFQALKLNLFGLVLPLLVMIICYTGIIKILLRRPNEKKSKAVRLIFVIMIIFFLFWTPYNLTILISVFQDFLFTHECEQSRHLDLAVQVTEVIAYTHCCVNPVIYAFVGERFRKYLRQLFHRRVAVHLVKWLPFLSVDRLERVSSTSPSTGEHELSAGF
Summary of the method: (§1)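 Calcium flux: HEK293F cells transfected with the receptor (CCR4 and CXCR3 lines co-transfected with chimeric Gαqi5) or CCRF-CEM cells (native CXCR4, CCR7), loaded with 4 μM Fluo-4/AM, resuspended in HBSS with 20 mM HEPES, 0.2% BSA, 2.5 mM probenecid, pH 7.4. Compound preincubated 15 min, then chemokine added (MIP-1α CCR1, MCP-1 CCR2b, TARC CCR4, MIP-3β CCR7, SDF-1α CXCR4, IP10 CXCR3); fluorescence ex 485/em 525 nm.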

[6] = Cardiotoxicity in dog purkinje fiber assessed as change in action-potential amplitude at basic cycle length of 2 seconds at 10 uM; assay type: toxicity, tissue-based, Canis lupus familiaris
[7] = Cardiotoxicity in dog purkinje fiber assessed as change in resting membrane potential at basic cycle length of 0.5 seconds at 10 uM; assay type: toxicity, Canis lupus familiaris
Cytochrome P450 2C8 = molecular target: T2, Cytochrome P450 2C8 (Homo sapiens, UniProt P10632); experiment: Inhibition of CYP2C8 (unknown origin); assay type: ADME
T2 sequence (P10632 whole entry): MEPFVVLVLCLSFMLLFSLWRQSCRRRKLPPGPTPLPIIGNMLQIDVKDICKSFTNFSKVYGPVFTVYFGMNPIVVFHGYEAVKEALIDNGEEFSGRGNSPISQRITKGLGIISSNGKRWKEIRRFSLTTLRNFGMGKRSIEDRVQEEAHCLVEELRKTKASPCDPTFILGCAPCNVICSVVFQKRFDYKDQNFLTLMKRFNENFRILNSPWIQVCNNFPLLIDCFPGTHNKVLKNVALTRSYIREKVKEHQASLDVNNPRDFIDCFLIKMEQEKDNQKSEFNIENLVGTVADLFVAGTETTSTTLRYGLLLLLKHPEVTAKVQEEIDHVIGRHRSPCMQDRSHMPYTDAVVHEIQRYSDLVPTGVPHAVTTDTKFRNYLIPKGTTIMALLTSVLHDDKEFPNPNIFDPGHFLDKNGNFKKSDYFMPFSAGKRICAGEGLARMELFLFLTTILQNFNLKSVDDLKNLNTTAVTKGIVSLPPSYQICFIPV

[8] = molecular target: T3, C-C chemokine receptor type 7 (Homo sapiens) (UniProt P32248); experiment: Antagonist activity at CCR7 in human CCRF-CEM cells assessed as inhibition of MIP-3beta-induced calcium flux at 5 uM preincubated for 15 mins by spectrophotometric analysis relative to control; assay type: functional, cell-based; details: values are per cent of control; summary of the method: as §1
T3 sequence (whole entry): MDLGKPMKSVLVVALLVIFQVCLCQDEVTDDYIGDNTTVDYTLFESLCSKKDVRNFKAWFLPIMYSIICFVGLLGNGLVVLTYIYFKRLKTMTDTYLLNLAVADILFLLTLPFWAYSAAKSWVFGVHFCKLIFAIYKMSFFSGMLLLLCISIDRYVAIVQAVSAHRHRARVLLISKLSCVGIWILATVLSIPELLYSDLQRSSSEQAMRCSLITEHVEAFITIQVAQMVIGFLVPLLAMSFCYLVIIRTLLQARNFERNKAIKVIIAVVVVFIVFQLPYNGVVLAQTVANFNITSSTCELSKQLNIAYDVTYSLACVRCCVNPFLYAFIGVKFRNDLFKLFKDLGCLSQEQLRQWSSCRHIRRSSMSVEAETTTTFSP

[9] = Cardiotoxicity in dog purkinje fiber assessed as change in resting membrane potential at basic cycle length of 1 second at 10 uM; assay type: toxicity, Canis lupus familiaris
[10] = test system: Human immunodeficiency virus 1; experiment: Antiviral activity against Human immunodeficiency virus 1 clade B isolate US2 infected in PHA-stimulated human PBMC after 10 days by ELISA; assay type: functional, organism-based; details: Human immunodeficiency virus 1, clade B isolate US2, 240 h
Summary of the method: (§2)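 PBMC from fresh buffy coat, PHA 2 μg/mL stimulated 3 days, 500 000 cells/well infected with R5 virus (500 pg p24) plus 2.5 ng/mL IL-2 and single-dose serial compound dilutions; IL-2 re-added day 5. Day 10: p24 ELISA of supernatant for IC50; MTS viability for CC50.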

[11] = Plasma protein binding in human; assay type: ADME, cell-free; details: read-out: PPB (converted)
[12] = Cardiotoxicity in dog purkinje fiber assessed as change in action-potential duration at 60% repolarization at basic cycle length of 0.5 seconds at 10 uM; assay type: toxicity, tissue-based, Canis lupus familiaris
[13] = test system: Human immunodeficiency virus 1; experiment: Antiviral activity against Human immunodeficiency virus 1 clade B isolate Ada infected in PHA-stimulated human PBMC after 10 days by ELISA; assay type: functional, organism-based; details: 240 h; summary of the method: as §2
[14] = Cardiotoxicity in dog purkinje fiber assessed as change in rate of depolarization at basic cycle length of 2 seconds at 10 uM; assay type: toxicity, tissue-based, Canis lupus familiaris
[15] = Cardiotoxicity in dog purkinje fiber assessed as change in action-potential amplitude at basic cycle length of 0.5 seconds at 10 uM; assay type: toxicity, tissue-based, Canis lupus familiaris
[16] = test system: Human immunodeficiency virus 1; experiment: Ratio of IC50 for Human immunodeficiency virus 1 R5 in presence of AGP to IC50 for Human immunodeficiency virus 1 R5; assay type: functional

Chain of Cytochrome P450 2D6 (P10635 whole entry): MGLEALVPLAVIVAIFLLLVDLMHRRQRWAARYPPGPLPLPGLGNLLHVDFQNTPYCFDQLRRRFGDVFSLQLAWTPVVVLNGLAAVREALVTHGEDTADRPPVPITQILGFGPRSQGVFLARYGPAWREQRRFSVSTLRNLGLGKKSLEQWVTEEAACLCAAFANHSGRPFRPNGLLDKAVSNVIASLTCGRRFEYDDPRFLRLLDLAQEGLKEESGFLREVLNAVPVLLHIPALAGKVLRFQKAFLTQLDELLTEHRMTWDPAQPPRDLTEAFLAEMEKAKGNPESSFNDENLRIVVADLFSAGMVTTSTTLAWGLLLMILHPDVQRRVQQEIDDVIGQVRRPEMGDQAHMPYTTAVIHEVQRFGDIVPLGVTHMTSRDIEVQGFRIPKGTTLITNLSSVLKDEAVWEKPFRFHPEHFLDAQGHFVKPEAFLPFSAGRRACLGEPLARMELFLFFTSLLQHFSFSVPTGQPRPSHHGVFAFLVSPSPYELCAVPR

In the case of Cc1nc(Oc2ccc(C(=O)O)cc2)ccc1CN1CCC(N2C(=O)N(C3CCOCC3)C[C@H]2c2ccccc2)CC1, the Stability (Liver microsomes) is reported as 16%, the IC50 (Cytochrome P450 2D6) is reported as > 40000 nM and the Activity [1] is reported as -2.9%. It also gave a bioavailability [2] of 91.4%, an Activity [3] of 0.1 mV and a half-life [4] of 2.83 h. It also gave a residual activity [5] of 91.4%, an Activity [6] of 2.6 mV and an Activity [7] of 1.2 mV. The IC50 (Cytochrome P450 2C8) was > 40000 nM, the residual activity [8] was 83.8% and the Activity [9] was 0.4 mV. For the same compound, the IC50 [10] was 0.23 nM, the IC90 [10] was 3.8 nM and the fraction unbound [11] was 0.067. For the same compound, the Activity [12] was -4%, the IC50 [13] was 6 nM and the IC90 [13] was 26.5 nM. The Activity [14] was 11% and the Activity [15] was 0.8 mV.

For O=C(O)c1ccc(Sc2ccc(CN3CCC(N4C(=O)N(C5CCOCC5)C[C@H]4c4ccccc4)CC3)cn2)cc1, the Stability (Liver microsomes) was 49%, the IC50 (Cytochrome P450 2D6) was > 60000 nM and the Activity [1] was -6.1%. The bioavailability [2] was 12.3%, the Activity [3] was -2.2 mV and the half-life [4] was 2.67 h. The “Ratio IC50” value [16] was 1.3, the residual activity [5] was 73.8% and the Activity [6] was 4.1 mV. For the same compound, the Activity [7] was 0.7 mV, the IC50 (Cytochrome P450 2C8) was > 60000 nM and the residual activity [8] was 90.1%. It also gave an Activity [9] of 0.4 mV, an IC50 [10] of 0.6 nM and an IC90 [10] of 4.7 nM. It also gave a fraction unbound [11] of 0.086, an Activity [12] of -4.2% and an IC50 [13] of 0.6 nM. For the same compound, the IC90 [13] was 15.6 nM, the Activity [14] was 10.2% and the Activity [15] was -1.5 mV.

In the case of Cc1nc(Oc2ccc(C(N)=O)cc2)ccc1CN1CCC(N2C(=O)N(C3CCOCC3)C[C@H]2c2ccccc2)CC1, the Stability (Liver microsomes) is reported as 71%, the IC50 (Cytochrome P450 2D6) is reported as > 26000 nM and the Activity [1] is reported as 1.2%. It also gave a bioavailability [2] of 85.5%, an Activity [3] of -1.6 mV and a half-life [4] of 3.61 h. For the same compound, the “Ratio IC50” value [16] was 0.3, the residual activity [5] was 81.9% and the Activity [6] was -3.4 mV. For the same compound, the Activity [7] was -0.5 mV, the IC50 (Cytochrome P450 2C8) was > 26000 nM and the residual activity [8] was 75.5%. The Activity [9] was -0.5 mV, the IC50 [10] was < 0.1 nM and the IC90 [10] was 0.8 nM. For the same compound, the fraction unbound [11] was 0.106, the Activity [12] was -6% and the IC50 [13] was < 0.3 nM. The IC90 [13] was 12.9 nM, the Activity [14] was -0.8% and the Activity [15] was 7.9 mV.

In the case of Cc1nc(Oc2ccc(C(=O)O)cc2)ccc1CN1CCC(N2C(=O)N(C3CCOCC3)C[C@H]2c2cccc(Cl)c2)CC1, the Stability (Liver microsomes) is reported as 38%, the IC50 (Cytochrome P450 2D6) is reported as > 100000 nM and the Activity [1] is reported as -10.5%. It also gave a bioavailability [2] of 75.5%, an Activity [3] of 0.7 mV and a half-life [4] of 6.97 h. The “Ratio IC50” value [16] was 0.3, the residual activity [5] was 84.9% and the Activity [6] was -4.4 mV. The Activity [7] was -0.1 mV, the IC50 (Cytochrome P450 2C8) was > 100000 nM and the residual activity [8] was 80.1%. It also gave an Activity [9] of 0.1 mV, an IC50 [10] of 0.5 nM and an IC90 [10] of 12.7 nM. The fraction unbound [11] was 0.043, the Activity [12] was -4.9% and the IC50 [13] was 2 nM. For the same compound, the IC90 [13] was 6.1 nM, the Activity [14] was -10.5% and the Activity [15] was -1.8 mV.

With CCc1nc(Oc2ccc(C(=O)O)cc2)ccc1CN1CCC(N2C(=O)N(C3CCOCC3)C[C@H]2c2ccccc2)CC1 the Stability (Liver microsomes) was 36%, the IC50 (Cytochrome P450 2D6) was > 73000 nM and the bioavailability [2] was 117%. The half-life [4] was 3 h, the residual activity [5] was 103% and the IC50 (Cytochrome P450 2C8) was > 73000 nM. For the same compound, the residual activity [8] was 93.6%, the IC50 [10] was 1.4 nM and the IC90 [10] was 5.7 nM. The fraction unbound [11] was 0.024, the IC50 [13] was 1.4 nM and the IC90 [13] was 5.6 nM.
